These results are taken from ChEMBL document CHEMBL3351637 (Eur J Med Chem, 2014).

The test system of series [1] is A549. Nature of the series: Inhibition of microtubule bundle formation in human A549 cells assessed as cell shrinking at 200 ug/mL incubated for 1 hr by alpha-tubulin staining based fluorescence microscopy. The procedure, abridged: (§1)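 A549 cells seeded on glass coverslips at 50000 cells/ml, grown 24 h, then exposed 1 h to 200 µg/ml conjugate or parent drug. Fixed and permeabilized in methanol at -20°C for 6 min, blocked in PBS + 5% BSA, stained with anti-α-tubulin (1:500, 1 h, 37°C), Alexa568 secondary and DAPI nuclei, then imaged by fluorescence microscopy at 63x.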

The subject of series [2] is A549. Nature of the series: Cytotoxicity against human A549 cells after 48 hrs by SRB assay. The class given is functional, cell-based. As to conditions: A549, 48 h.
For series [3], the system named is A549. Nature of the series: Inhibition of microtubule bundle formation in human A549 cells assessed as cell detachment at 200 ug/mL incubated for 1 hr by alpha-tubulin staining based fluorescence microscopy. In a few lines:
as §1

Series [4] concerns A549. In words: Induction of microtubule bundling in human A549 cells at 200 ug/mL incubated for 1 hr by alpha-tubulin staining based fluorescence microscopy. Format: cell-based. In a few lines: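 A549 cells grown in E-MEM with 10% FBS, 2 mM L-glutamine, penicillin and non-essential amino acids at 37°C, 5% CO2. Seeded at 50000 cells/ml on glass coverslips, exposed after 24 h. Then fixed and permeabilized in methanol at -20°C for 6 min and blocked in PBS+5% BSA. Stained with anti-α-tubulin (1:500), Alexa568 secondary and DAPI, and imaged by fluorescence microscopy.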

Series [5] concerns MCF7. Nature of the series: Cytotoxicity against human MCF7 cells after 48 hrs by SRB assay. The class given is functional, cell-based. As to conditions: MCF7, 48 h. The procedure, abridged:
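Nanoassemblies diluted in culture medium and added at various concentrations for 48 h at 37°C/5% CO₂. Survival % vs untreated control; run thrice in triplicate; IC50 from dose–effect curves.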

Series [6] relates to MCF7. In words: Cytotoxicity against human MCF7 cells in presence of 10 mM DTT after 48 hrs by SRB assay. Format: functional, cell-based. Particulars: MCF7, 48 h.
The nature of series [7]: Stability in human serum at 37 degC assessed as ratio of HPLC area of peaks corresponding to intact compound at time zero at 2 mg/ml measured after 48 hrs. Format: ADME, cell-free. As to conditions: read-out: Stability.
A short description of series [8]: Stability of the compound in water assessed as compound mean nano particles size at 2 mg/ml by quasi-elastic light scattering method. Format: physicochemical. Particulars: buffer. The procedure, abridged: (§2)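 Nanoassemblies formed by solvent displacement into water, 10 mM buffers (citrate or acetate pH 4.5, phosphate pH 7.5, borate or carbonate pH 10.2) or 100 mM NaCl, final 2 mg/mL. Mean diameter by quasi-elastic light scattering at 90° and 25°C, on samples diluted 1:20 in water; each value the average of five measurements.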

Series [9] can be described thus: Stability of the compound in pH 4.5 acetate buffer assessed as compound mean nano particles size at 2 mg/ml by quasi-elastic light scattering method. Format: physicochemical. The procedure, abridged: as §2
Series [10] in a line: Stability of the compound in presence of 100 mM NaCl assessed as compound mean nano particles size at 2 mg/ml by quasi-elastic light scattering method. Format: physicochemical. The procedure, abridged:
as §2

Series [11] is described as follows: Stability of the compound in pH 10.2 borate buffer assessed as compound mean nano particles size at 2 mg/ml by quasi-elastic light scattering method. The class given is physicochemical. The procedure, abridged: as §2
Series [12] in a line: Stability of the compound assessed as compound mean nano particles size diluted with water at 2 mg/ml measured after 3 months at 5 degC by quasi-elastic light scattering method. Format: physicochemical. Particulars: buffer, 2191.5 h. The procedure, abridged:
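Nanoassemblies made by nanoprecipitation in water as 2 mg/mL dispersions, stored at 5°C. Size checked after three months on samples diluted with water, by light scattering.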

Series [13] is described as follows: Stability of the compound in pH 7.5 phosphate buffer assessed as compound mean nano particles size at 2 mg/ml by quasi-elastic light scattering method. The class given is physicochemical. In a few lines:
as §2

Series [14] is described as follows: Stability of the compound in pH 4.5 citrate buffer assessed as compound mean nano particles size at 2 mg/ml by quasi-elastic light scattering method. Format: physicochemical. In a few lines: as §2
The nature of series [15]: Stability of the compound in pH 10.2 carbonate buffer assessed as compound mean nano particles size at 2 mg/ml by quasi-elastic light scattering method. The class given is physicochemical. In a few lines: as §2
Series [16] in a line: Stability in pH 9 borate buffer. The class given is physicochemical.

Active and inactive are the calls of the source. No cut-off for these calls is given here.

In the case of `CC(=O)O[C@H]1C(=O)[C@@]2(C)[C@H]([C@H](OC(=O)c3ccccc3)[C@]3(O)C[C@H](OC(=O)[C@H](O)[C@@H](NC(=O)c4ccccc4)c4ccccc4)C(C)=C1C3(C)C)[C@]1(OC(C)=O)CO[C@@H]1C[C@@H]2O` [PACLITAXEL], the inhibition result in the series with A549 [1] and in the series with A549 [3] was “Active” each time. This molecule gave a concentration for half-maximal inhibition (IC50) with A549 [2] of 0.082 µM. For the same molecule, the result with A549 [4] was Active.
Take `COc1cc([C@@H]2c3cc4c(cc3[C@H](O)[C@H]3COC(=O)[C@H]23)OCO4)cc(OC)c1OC` [PODOFILOX]: the concentration for half-maximal inhibition (IC50) with MCF7 [5] was 0.0001 µM; in the series with A549 [2], 0.059 µM; in the series with MCF7 [6], 0.0004 µM. The inhibition entry with A549 [1] and in the series on A549 [3] was “Active” each time.
Regarding `CC[C@@]1(OC(=O)CCCSSCCCC(=O)OCCC/C(C)=C/CC/C(C)=C/CC/C=C(\C)CC/C=C(\C)CCC=C(C)C)C(=O)OCc2c1cc1n(c2=O)Cc2cc3ccccc3nc2-1`, the remaining at 48 h, 2 mg/ml in series [7] is 70%. Besides, the IC50 is 8.6 µM with MCF7 [5], > 5 µM in the series with A549 [2] and 0.8 µM with MCF7 [6]. Besides, the Stability is reported as 195.3 nm in [8]; 224.3 nm in series [9]; 339.7 nm in series [10]; 160.3 nm in series [11]; 210.2 nm in [12]; 198.9 nm in series [13]. Besides, the Stability in series [14] stood at 376.4 nm; in series [15], 250.6 nm.
For the molecule `CC[C@@]1(OC(=O)CCCCCCCCC(=O)OCCC/C(C)=C/CC/C(C)=C/CC/C=C(\C)CC/C=C(\C)CCC=C(C)C)C(=O)OCc2c1cc1n(c2=O)Cc2cc3ccccc3nc2-1`, the remaining at 48 h, 2 mg/ml in series [7] stood at 85%. Besides, the figures for the IC50 with MCF7 [5] and in the series on MCF7 [6] were 10.5 µM and 20.1 µM, respectively. The Stability in [8] was 160.2 nm; in series [9] it was 275.9 nm; in series [10] it was 461.1 nm; in series [16], “Stable”; in series [11] it was 202.3 nm; in series [12] it was 172.4 nm. In addition, the Stability turned out to be 201.5 nm in series [13], 375.4 nm in series [14] and 242.9 nm in series [15].
For the molecule `CC(=O)O[C@H]1C(=O)[C@@]2(C)[C@H]([C@H](OC(=O)c3ccccc3)[C@]3(O)C[C@H](OC(=O)[C@H](OC(=O)OCC/C(C)=C/CC/C(C)=C/CC/C=C(\C)CC/C=C(\C)CCC=C(C)C)[C@@H](NC(=O)c4ccccc4)c4ccccc4)C(C)=C1C3(C)C)[C@]1(OC(C)=O)CO[C@@H]1C[C@@H]2O`, the remaining at 48 h, 2 mg/ml in [7] was 94%. The concentration for half-maximal inhibition (IC50) in the series on MCF7 [5] is 9.1 µM; with MCF7 [6], 8.7 µM. Besides, the Stability in [12] worked out at 181.1 nm.
`C/C(=C\c1csc(C)n1)[C@@H]1C[C@@H]2O[C@@H]2CCC[C@H](C)[C@H](O)[C@@H](C)C(=O)C(C)(C)[C@@H](O)CC(=O)O1` [EPOTHILONE A]: the IC50 in the series with MCF7 [5] was 0.0009 µM; with A549 [2], > 5 µM; with MCF7 [6], 0.0008 µM. Moreover, the inhibition result in the series on A549 [1] and in the series with A549 [3] was “Active” in each case. Moreover, the result in the series on A549 [4] was Active.
Regarding `COc1cc([C@@H]2c3cc4c(cc3[C@H](OC(=O)CCCCCCCCC(=O)OCCC/C(C)=C/CC/C(C)=C/CC/C=C(\C)CC/C=C(\C)CCC=C(C)C)[C@H]3COC(=O)[C@H]23)OCO4)cc(OC)c1OC`, the remaining at 48 h, 2 mg/ml in series [7] was determined as 82%. In addition, the IC50 in the series on MCF7 [5] came to 106 µM; in the series with MCF7 [6], 111 µM. Besides, the Stability is reported as 180.5 nm in series [8]; 287.5 nm in [9]; 720.3 nm in series [10]; “Stable” in series [16]; 211.3 nm in series [11]; 210.5 nm in series [12]. Besides, the Stability in [13] amounted to 193.5 nm; in series [14], 629.2 nm; in series [15], 315 nm.
For the molecule `CC[C@@]1(O)C(=O)OCc2c1cc1n(c2=O)Cc2cc3ccccc3nc2-1` [CAMPTOTHECIN], the half-maximal inhibitory concentration (IC50) in the series on MCF7 [5] amounted to 0.0005 µM; in the series with A549 [2], 1.3 µM; with MCF7 [6] it was 0.003 µM.
For the molecule `CC(C)=CCC/C(C)=C/CC/C(C)=C/CC/C=C(\C)CC/C=C(\C)CCCOC(=O)CCCCCCCCC(=O)O[C@H]1[C@@H](C)CCC[C@H]2O[C@H]2C[C@@H](/C(C)=C/c2csc(C)n2)OC(=O)C[C@H](O)C(C)(C)C(=O)[C@@H]1C`, the remaining at 48 h, 2 mg/ml in series [7] amounted to 70%. The IC50 in the series with MCF7 [5] amounted to 40.2 µM; in the series on MCF7 [6], 45.1 µM. Also, the Stability is given as 125.3 nm in series [8]; 206 nm in series [9]; 502.4 nm in series [10]; “Stable” in series [16]; 351.1 nm in series [11]; 142.9 nm in [12]. Besides, the Stability stood at 212.9 nm in [13], 203.2 nm in [14] and 312.2 nm in series [15].
Consider `CC(C)=CCC/C(C)=C/CC/C(C)=C/CC/C=C(\C)CC/C=C(\C)CCCOC(=O)CCCSSCCCC(=O)O[C@H]1[C@@H](C)CCC[C@H]2O[C@H]2C[C@@H](/C(C)=C/c2csc(C)n2)OC(=O)C[C@H](O)C(C)(C)C(=O)[C@@H]1C`, for which the remaining at 48 h, 2 mg/ml in series [7] amounted to 58%. Also, the IC50 in the series on MCF7 [5] was 1.3 µM; in the series on A549 [2], > 5 µM; in the series with MCF7 [6], 0.5 µM. Besides, the Stability in series [8] worked out at 165.1 nm; in series [9], 201.5 nm; in series [10], 312.9 nm; in series [11], 207.7 nm; in series [12], 191.1 nm; in [13], 235.5 nm. Also, the Stability in series [14] is 197.8 nm; in series [15], 212.2 nm. Also, the inhibition entry in the series with A549 [1] and in the series on A549 [3] was “Active” in each case.
As to `COc1cc([C@@H]2c3cc4c(cc3[C@H](OC(=O)CCCSSCCCC(=O)OCCC/C(C)=C/CC/C(C)=C/CC/C=C(\C)CC/C=C(\C)CCC=C(C)C)[C@H]3COC(=O)[C@H]23)OCO4)cc(OC)c1OC`, the remaining at 48 h, 2 mg/ml in series [7] was 52%. Besides, the figures for the IC50 in the series with MCF7 [5], with A549 [2] and in the series with MCF7 [6] were 0.4 µM, 7.64 µM and 0.06 µM, respectively. For the same molecule, the Stability in [8] came to 185.9 nm; in [9], 275.9 nm; in series [10], 676 nm; in series [11], 202.3 nm; in series [12] it was 215.3 nm; in [13] it was 201.5 nm. Besides, the figures for the Stability in [14] and in series [15] were 428.3 nm and 242.9 nm, respectively. Moreover, the inhibition entry with A549 [1] and in the series with A549 [3] was “Active” throughout.
On to `CC(=O)O[C@H]1C(=O)[C@@]2(C)[C@H]([C@H](OC(=O)c3ccccc3)[C@]3(O)C[C@H](OC(=O)[C@H](OC(=O)CCCCCCCCC(=O)OCCC/C(C)=C/CC/C(C)=C/CC/C=C(\C)CC/C=C(\C)CCC=C(C)C)[C@@H](NC(=O)c4ccccc4)c4ccccc4)C(C)=C1C3(C)C)[C@]1(OC(C)=O)CO[C@@H]1C[C@@H]2O`, for which the remaining at 48 h, 2 mg/ml in series [7] was determined as 95%. Moreover, the IC50 amounted to 1.21 µM with MCF7 [5] and 1.53 µM with MCF7 [6]. In addition, the Stability is 107.9 nm in series [8]; > 2 um in [9]; > 2 um in series [10]; “Stable” in [16]; 161.4 nm in [11]; 110.5 nm in series [12]. Besides, the Stability in [13] came to 125.6 nm; in [14] it was 391.2 nm; in series [15], 635.9 nm.
